Results: ChEMBL document CHEMBL4229372, “Synthesis and anti-mitotic activity of 2,4- or 2,6-disubstituted- and 2,4,6-trisubstituted-2H-pyrazolo[4,3-c]pyridines” (2018)
The source made the active and inactive calls. The rule behind the calls is not given here.

Assays:
[1] = target: Serine/threonine-protein kinase Nek6 (Homo sapiens) (UniProt Q9HC98); assay: Inhibition of NEK6 (unknown origin)
K562 [2] = assay: Induction of apoptosis in human K562 cells assessed as activation of caspase 3/7 using Ac-DEVD-AMC as substrate after 24 hrs by fluorescence assay; assay type: functional, cell-based
In short: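 K562 cells were cultured overnight and treated with increasing concentrations for 24 h. Lysis buffer (3×; HEPES pH 7.4, NaCl, KCl, MgCl2, EGTA, NP40, CHAPS, sucrose, DTT, PMSF) containing 150 μM Ac-DEVD-AMC was added for 2 h. Fluorescence was read at 346/442 nm and normalized to untreated control.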

MCF7 [3] = assay: Induction of apoptosis in human MCF7 cells assessed as increase in phosphorylated Bcl2 level at 1.25 to 20 uM after 24 hrs by immunoblotting; assay type: functional, cell-based
In short: (§1)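 Cells treated 24 h with a range of doses, with 1 μM doxorubicin as control. Cells were harvested into Laemmli buffer, run on SDS-PAGE and blotted to nitrocellulose. Membranes were probed overnight with primary antibodies (PARP, Ser139-phospho-H2AX, Bcl-2, β-actin loading control), then peroxidase secondaries, with ECL detection on a CCD imager.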

K562 [4] = assay: Cell cycle arrest in human K562 cells assessed as accumulation at G2/M phase at 10 uM after 24 hrs by propidium iodide staining-based flow cytometric analysis (reference value: 15%); assay type: functional
MCF7 [5] = assay: Cell cycle arrest in human MCF7 cells assessed as accumulation at G1 phase at 10 uM after 24 hrs by propidium iodide staining-based flow cytometric analysis (reference value: 60.7%); assay type: functional
In short: (§2)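 MCF-7 cells in DMEM with 10% FBS and penicillin/streptomycin at 37 °C, 5% CO2. Asynchronous cells were treated 24 h, PBS-washed, trypsinized and quenched with 0.1% trypsin inhibitor. Staining used 5× citrate/IGEPAL/spermine/Tris buffer (pH 7.6) with 50 μg/mL propidium iodide. DNA content was read by 488 nm flow cytometry and cell-cycle phases modelled.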

[6] = target: Serine/threonine-protein kinase PLK3 (Homo sapiens) (UniProt Q9H4B4); assay: Inhibition of PLK3 (unknown origin)
K562 [7] = assay: Cell cycle arrest in human K562 cells assessed as accumulation at sub G1 phase at 10 uM after 24 hrs by propidium iodide staining-based flow cytometric analysis (reference value: 15%); assay type: functional
[8] = target: Cyclin-dependent kinase 1 (Homo sapiens) (UniProt P06493); assay: Inhibition of CDK1 (unknown origin)
MCF7 [9] = assay: Growth inhibition of human MCF7 cells after 72 hrs by Calcein AM dye based fluorescence assay; assay type: functional; conditions: MCF7, 72 h
In short: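 Cells in DMEM with 10% FBS at 37 °C, 5% CO2, treated in triplicate with six doses for 72 h. Calcein AM was added for 1 h and live-cell fluorescence read at 485/538 nm. GI50 was taken from dose-response curves.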

K562 [10] = assay: Cell cycle arrest in human K562 cells assessed as accumulation at G2/M phase assessed as accumulation of histone H3 phosphorylation at serine 10 residues at 5 uM after 24 hrs by propidium iodide staining-based flow cytometric analysis (reference value: 2.2%); assay type: functional
[11] = target: Wee1-like protein kinase (Homo sapiens) (UniProt P30291); assay: Inhibition of WEE1 (unknown origin)
K562 [12] = assay: Cell cycle arrest in human K562 cells assessed as accumulation at G1 phase at 10 uM after 24 hrs by propidium iodide staining-based flow cytometric analysis (reference value: 34.6%); assay type: functional
[13] = target: Death-associated protein kinase 3 (Homo sapiens) (UniProt O43293); assay: Inhibition of DAPK3 (unknown origin)
K562 [14] = assay: Cell cycle arrest in human K562 cells assessed as accumulation at G2/M phase after 24 hrs by propidium iodide staining-based flow cytometric analysis; assay type: functional
[15] = target: T1, Dual specificity protein kinase TTK (Homo sapiens) (UniProt P33981); assay: Inhibition of TTK (unknown origin)
T1 sequence (whole entry): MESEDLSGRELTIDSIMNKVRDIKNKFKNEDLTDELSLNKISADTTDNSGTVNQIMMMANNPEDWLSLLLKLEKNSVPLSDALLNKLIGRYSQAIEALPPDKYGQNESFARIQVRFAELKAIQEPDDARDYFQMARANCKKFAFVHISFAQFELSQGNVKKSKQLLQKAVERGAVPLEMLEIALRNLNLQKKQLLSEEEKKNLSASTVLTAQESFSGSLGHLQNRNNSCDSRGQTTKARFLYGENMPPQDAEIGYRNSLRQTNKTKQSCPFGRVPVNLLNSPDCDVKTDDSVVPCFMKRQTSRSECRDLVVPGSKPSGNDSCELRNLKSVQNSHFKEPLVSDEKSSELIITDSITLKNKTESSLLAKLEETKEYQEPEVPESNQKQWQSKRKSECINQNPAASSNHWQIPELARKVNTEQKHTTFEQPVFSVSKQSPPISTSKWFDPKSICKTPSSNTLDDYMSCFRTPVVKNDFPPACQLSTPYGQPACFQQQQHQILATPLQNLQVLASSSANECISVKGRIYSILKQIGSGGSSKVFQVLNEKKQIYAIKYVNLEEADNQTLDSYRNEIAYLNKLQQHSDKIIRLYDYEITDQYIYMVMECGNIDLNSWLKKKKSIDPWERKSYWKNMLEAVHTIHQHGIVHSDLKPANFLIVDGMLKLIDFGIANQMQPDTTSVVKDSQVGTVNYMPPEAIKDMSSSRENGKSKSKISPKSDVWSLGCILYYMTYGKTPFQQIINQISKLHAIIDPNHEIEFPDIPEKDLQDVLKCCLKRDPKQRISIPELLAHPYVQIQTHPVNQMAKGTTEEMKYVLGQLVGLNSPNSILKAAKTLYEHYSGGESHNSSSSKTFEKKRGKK

MCF7 [16] = assay: Cell cycle arrest in human MCF7 cells assessed as accumulation at sub G1 phase at 10 uM after 24 hrs by propidium iodide staining-based flow cytometric analysis (reference value: 7.1%); assay type: functional; in short: as §2
[17] = target: Serine/threonine-protein kinase PLK2 (Homo sapiens) (UniProt Q9NYY3); assay: Inhibition of PLK2 (unknown origin)
K562 [18] = assay: Induction of apoptosis in human K562 cells assessed as increase in PARP1 cleavage after 24 hrs by Immunoblotting; assay type: functional, cell-based; in short: as §1
[19] = target: Serine/threonine-protein kinase NIM1 (Homo sapiens) (UniProt Q8IY84); assay: Inhibition of NIM1 (unknown origin)
[20] = target: Serine/threonine-protein kinase 38 (Homo sapiens) (UniProt Q15208); assay: Inhibition of NDR1 (unknown origin)
[21] = target: Serine/threonine-protein kinase pim-2 (Homo sapiens) (UniProt Q9P1W9); assay: Inhibition of PIM2 (unknown origin)
MCF7 [22] = assay: Cell cycle arrest in human MCF7 cells assessed as accumulation at G2/M phase at 10 uM after 24 hrs by propidium iodide staining-based flow cytometric analysis (reference value: 5.3%); assay type: functional; in short: as §2

Sequence of Serine/threonine-protein kinase pim-2 (Homo sapiens) (Q9P1W9 whole entry, looked up): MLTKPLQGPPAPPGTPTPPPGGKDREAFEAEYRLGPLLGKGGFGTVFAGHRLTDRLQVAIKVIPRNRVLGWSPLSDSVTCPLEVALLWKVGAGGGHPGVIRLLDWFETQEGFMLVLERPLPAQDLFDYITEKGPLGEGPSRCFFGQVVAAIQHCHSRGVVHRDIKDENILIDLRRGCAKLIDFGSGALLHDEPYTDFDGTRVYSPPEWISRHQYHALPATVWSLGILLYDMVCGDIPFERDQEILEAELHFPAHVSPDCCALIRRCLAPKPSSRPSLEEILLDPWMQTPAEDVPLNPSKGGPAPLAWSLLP
Sequence of Serine/threonine-protein kinase PLK2 (Homo sapiens) (Q9NYY3 whole entry, looked up): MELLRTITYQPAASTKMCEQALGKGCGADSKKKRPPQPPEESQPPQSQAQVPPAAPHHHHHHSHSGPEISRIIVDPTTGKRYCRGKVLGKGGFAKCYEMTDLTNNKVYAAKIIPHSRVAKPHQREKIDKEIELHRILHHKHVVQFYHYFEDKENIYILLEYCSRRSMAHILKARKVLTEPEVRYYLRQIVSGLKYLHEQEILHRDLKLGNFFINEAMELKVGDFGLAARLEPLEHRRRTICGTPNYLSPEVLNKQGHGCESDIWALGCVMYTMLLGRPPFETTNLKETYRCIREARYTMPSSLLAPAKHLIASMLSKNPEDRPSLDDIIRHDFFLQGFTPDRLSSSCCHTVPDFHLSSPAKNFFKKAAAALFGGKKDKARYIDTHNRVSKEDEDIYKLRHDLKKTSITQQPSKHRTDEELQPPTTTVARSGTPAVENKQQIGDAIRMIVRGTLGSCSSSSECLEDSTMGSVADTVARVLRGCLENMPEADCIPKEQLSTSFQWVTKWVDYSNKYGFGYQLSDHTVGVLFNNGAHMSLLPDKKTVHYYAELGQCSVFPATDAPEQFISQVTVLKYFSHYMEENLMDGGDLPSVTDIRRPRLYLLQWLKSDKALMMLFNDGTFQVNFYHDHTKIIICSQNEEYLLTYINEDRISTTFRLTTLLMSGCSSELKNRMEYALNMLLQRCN
Sequence of Serine/threonine-protein kinase Nek6 (Homo sapiens) (Q9HC98 whole entry): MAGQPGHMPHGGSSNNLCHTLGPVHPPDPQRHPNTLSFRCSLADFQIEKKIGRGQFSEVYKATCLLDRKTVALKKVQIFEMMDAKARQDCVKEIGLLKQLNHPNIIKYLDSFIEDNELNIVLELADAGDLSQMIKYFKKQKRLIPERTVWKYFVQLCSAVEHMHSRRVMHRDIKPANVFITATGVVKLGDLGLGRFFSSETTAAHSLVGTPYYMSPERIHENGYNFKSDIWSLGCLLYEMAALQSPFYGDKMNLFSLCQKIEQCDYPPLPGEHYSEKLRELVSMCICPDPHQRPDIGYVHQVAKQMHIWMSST
Sequence of Cyclin-dependent kinase 1 (Homo sapiens) (P06493 whole entry, looked up): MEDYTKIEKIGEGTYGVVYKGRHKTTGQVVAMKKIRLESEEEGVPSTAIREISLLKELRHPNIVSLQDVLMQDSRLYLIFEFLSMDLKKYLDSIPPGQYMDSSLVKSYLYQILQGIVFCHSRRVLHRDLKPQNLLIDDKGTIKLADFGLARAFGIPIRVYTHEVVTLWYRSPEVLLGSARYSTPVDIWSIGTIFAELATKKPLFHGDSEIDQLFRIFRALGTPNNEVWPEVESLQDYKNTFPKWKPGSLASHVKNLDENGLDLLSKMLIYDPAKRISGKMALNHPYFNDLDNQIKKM
Sequence of Serine/threonine-protein kinase NIM1 (Homo sapiens) (Q8IY84 whole entry): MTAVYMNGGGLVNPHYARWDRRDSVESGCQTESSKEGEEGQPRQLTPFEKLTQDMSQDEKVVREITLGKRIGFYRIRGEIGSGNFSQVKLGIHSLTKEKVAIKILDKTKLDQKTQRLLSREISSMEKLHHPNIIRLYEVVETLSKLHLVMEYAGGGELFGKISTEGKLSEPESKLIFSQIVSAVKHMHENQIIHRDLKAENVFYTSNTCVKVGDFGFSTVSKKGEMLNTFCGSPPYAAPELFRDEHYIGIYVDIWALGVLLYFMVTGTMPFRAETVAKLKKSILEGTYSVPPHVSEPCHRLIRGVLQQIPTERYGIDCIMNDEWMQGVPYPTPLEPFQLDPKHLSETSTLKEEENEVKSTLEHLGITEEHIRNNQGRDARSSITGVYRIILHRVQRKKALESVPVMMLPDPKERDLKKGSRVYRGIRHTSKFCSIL
Sequence of Serine/threonine-protein kinase 38 (Homo sapiens) (Q15208 2-465 limits assumed): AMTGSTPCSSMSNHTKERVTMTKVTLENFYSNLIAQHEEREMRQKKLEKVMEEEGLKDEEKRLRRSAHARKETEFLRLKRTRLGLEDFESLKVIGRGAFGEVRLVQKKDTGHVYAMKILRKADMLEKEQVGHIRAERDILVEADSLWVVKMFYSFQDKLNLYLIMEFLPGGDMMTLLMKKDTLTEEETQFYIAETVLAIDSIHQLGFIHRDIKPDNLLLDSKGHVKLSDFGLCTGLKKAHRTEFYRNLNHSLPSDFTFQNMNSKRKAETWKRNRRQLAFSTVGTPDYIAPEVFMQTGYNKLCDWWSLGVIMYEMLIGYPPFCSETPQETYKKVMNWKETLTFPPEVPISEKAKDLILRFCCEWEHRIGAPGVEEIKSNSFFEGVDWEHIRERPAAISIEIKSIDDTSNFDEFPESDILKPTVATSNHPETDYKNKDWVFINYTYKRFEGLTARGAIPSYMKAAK
Sequence of Death-associated protein kinase 3 (Homo sapiens) (O43293 whole entry, looked up): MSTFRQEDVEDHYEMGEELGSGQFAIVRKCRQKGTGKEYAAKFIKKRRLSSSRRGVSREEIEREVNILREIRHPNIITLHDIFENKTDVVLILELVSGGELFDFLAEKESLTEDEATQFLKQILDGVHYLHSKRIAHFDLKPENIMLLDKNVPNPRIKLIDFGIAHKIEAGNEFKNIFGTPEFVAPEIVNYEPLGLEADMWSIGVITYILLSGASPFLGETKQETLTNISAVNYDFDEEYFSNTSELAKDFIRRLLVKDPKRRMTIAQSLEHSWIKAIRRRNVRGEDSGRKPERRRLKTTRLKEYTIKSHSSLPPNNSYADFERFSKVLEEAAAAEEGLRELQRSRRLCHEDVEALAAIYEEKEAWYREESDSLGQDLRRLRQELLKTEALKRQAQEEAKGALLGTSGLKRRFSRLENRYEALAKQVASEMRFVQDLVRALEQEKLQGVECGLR
Sequence of Serine/threonine-protein kinase PLK3 (Homo sapiens) (Q9H4B4 whole entry, looked up): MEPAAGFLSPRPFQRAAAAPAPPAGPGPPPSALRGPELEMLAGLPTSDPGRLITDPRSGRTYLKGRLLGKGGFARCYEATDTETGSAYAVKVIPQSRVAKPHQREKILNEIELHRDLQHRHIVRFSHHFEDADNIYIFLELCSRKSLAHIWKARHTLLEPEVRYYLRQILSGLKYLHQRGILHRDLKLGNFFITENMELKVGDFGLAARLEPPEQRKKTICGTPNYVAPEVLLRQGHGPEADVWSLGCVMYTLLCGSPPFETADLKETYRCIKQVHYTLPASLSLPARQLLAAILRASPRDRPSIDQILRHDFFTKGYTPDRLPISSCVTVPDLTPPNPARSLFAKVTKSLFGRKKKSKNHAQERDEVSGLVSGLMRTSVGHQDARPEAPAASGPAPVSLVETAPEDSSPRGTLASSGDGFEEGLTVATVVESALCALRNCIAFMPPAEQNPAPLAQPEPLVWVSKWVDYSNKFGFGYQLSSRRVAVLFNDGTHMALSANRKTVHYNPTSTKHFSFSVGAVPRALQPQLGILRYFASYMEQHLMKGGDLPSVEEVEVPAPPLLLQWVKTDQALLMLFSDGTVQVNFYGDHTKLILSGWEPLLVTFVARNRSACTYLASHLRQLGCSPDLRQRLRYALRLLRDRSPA
Sequence of Wee1-like protein kinase (Homo sapiens) (P30291 whole entry, looked up): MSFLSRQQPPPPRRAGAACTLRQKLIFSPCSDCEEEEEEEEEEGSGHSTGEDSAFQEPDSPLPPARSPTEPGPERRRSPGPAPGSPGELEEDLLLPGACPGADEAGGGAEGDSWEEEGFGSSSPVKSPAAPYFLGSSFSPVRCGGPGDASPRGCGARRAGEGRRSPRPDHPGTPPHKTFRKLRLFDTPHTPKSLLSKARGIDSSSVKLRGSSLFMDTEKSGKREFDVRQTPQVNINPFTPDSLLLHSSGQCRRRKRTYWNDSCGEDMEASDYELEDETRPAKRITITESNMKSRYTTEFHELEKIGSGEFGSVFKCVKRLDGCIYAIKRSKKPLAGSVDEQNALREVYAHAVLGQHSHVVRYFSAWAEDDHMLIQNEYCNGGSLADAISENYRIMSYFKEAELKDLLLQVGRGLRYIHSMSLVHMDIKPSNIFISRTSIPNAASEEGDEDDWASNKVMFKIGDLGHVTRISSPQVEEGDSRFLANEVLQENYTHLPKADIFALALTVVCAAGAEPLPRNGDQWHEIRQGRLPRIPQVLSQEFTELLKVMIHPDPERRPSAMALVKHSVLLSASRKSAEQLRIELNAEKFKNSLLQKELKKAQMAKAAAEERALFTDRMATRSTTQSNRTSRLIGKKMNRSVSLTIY

inhibition [1]: inactive
inhibition [6]: inactive
inhibition [8]: inactive
GI50 (MCF7 [9]): 11.8 µM
inhibition [11]: inactive
inhibition [15]: inactive
inhibition [17]: inactive
inhibition [19]: inactive
inhibition [20]: inactive
inhibition [21]: inactive
Compound: CCCCCc1cc2nn(-c3ccccc3)cc2cn1
Activity (K562 [2]): Dose-dependent effect
Activity (MCF7 [3]): Active
Activity (K562 [4]): 82%
Activity (MCF7 [5]): 18.1%
Activity (K562 [7]): 35.4%
Activity (K562 [10]): 20.4%
Activity (K562 [12]): 14.8%
inhibition [13]: inactive
Activity (K562 [14]): Dose-dependent effect
Activity (MCF7 [16]): 50.3%
Activity (K562 [18]): Dose-dependent effect
Activity (MCF7 [22]): 55.6%
